Consider four compounds from PMC5503752 (Biophysical chemistry, 2017).

As usually defined, the Kd is the concentration at which binding is half-saturated.

The subject of experiment [1] is CaM bound to NaV1.2 IQ motif. The settings on record: cited from earlier work.
The next experiment deals with CaM. The settings on record: absence of IQ motif; same conditions as this study; cited from earlier work.
Experiment [2] deals with sites III and IV of CaM bound to the NaV1.2 IQ motif. The experiment in a line: Simulation of calcium binding to CaM bound to the NaV1.2 IQ motif. Summed up:
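Calcium binding to sites III and IV of IQ-bound CaM was simulated by thermodynamic linkage. Inputs were earlier-measured calcium-binding energies of CaM alone (ΔG1 −7.76, ΔG2 −15.92 kcal/mol) and the apo-versus-Ca2+ difference in IQ binding. The simulation used a total free energy of −13.99 kcal/mol and the same cooperativity as free CaM.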

Experiment [3] addresses rat NaV1.2 IQ motif (residues 1901-1927) in YFP-CFP biosensor. The experiment in a line: CaM titrations of NaV1.2IQ YFP-CFP FRET biosensor. The class given is binding. The following applies: for Kd: read-out: Kd, apo CaM, apo (no CaCl2), pH 7.4, 22 °C, calculated from average ΔG. The essentials: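 Rat NaV1.2 residues 1901–1927 inserted between YFP and CFP, expressed in BL21(DE3) (IPTG, 40 h, 18 °C), used as clarified lysate. Biosensor at 0.5 nM (apo) to 5 nM (Ca2+). Titrant: paramecium-sequence CaM or its domains.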

Another experiment has as its system NaV1.5 DIII-DIV linker. The settings on record: cited from earlier work.
Experiment [4] has as its system IQ motifs of NaV1.2, 1.5, and 1.6. The following applies: cited from earlier work.
Another experiment has as its system NaV1.2 IQ motif. Also on record: species or system rat. The settings on record: free [CaM] 50–100 nM (estimated). The essentials:
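Single-site fractional saturation isotherms of the IQ motif by apo or calcium-saturated CaM were simulated from the single-site binding equation. Input was the free energies measured by biosensor titration.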

For another experiment, the system named is ryanodine receptor RyR1. The settings on record: cited from earlier work.
The next experiment concerns rat Nav1.2IQp. The following applies: thermodynamic linkage analysis; cited from earlier work.
For another experiment, the system named is CaV1.2 IQ motif. The settings on record: cited from earlier work.
The next experiment has as its system NaV1.2IQ biosensor. The class given is binding, rat. The following applies: for fractional decrease/change in YFP intensity of biosensor, apo: [CaM]:[biosensor] = 10^3:1, biosensor 4 nM, excitation 430 nm, YFP 525 nm. The essentials: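 Steady-state emission spectra were recorded with 430 nm excitation, showing CFP at 475 nm and YFP at 525 nm. Samples were biosensor alone or with >10^3-fold excess apo or Ca2+-saturated CaM, CaMN or CaMC, in titration buffer at pH 7.4 and 22 °C. Spectra were buffer-subtracted, dilution-corrected and normalized to free-biosensor intensity at 525 nm. Fractional YFP decrease was taken at λmax.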

Like-named read-outs stand apart in the source and are kept apart here.

Turning to `[Ca+2]` [calcium], the “calcium equivalents (ions per CaM) required for saturation” value in experiment [1] (CaM bound to NaV1.2 IQ motif, NMR titration) is 4. Moreover, the “calcium-binding affinity of sites III and IV (CaMC) in CaM-IQp complex” value in experiment [1] was “diminished”. In the experiment with CaM, the “ΔG1 (printed AG1) of calcium binding to CaM alone” value is -7.76 kcal/mol and the “ΔG2 of calcium binding to CaM alone” value was -15.92 kcal/mol. In experiment [2] (simulation for illustration, same cooperativity as CaM alone), the “total free energy of calcium binding to sites III and IV of CaM bound to NaV1.2 IQ motif” value was -13.99 kcal/mol.

With C-domain of CaM [CaMC], in experiment [3], the dissociation constant Kd was 11.6 nM. For the same compound, in the experiment with NaV1.5 DIII-DIV linker, the “affinity of CaMC for NaV1.5 DIII-DIV linker” value is recorded as “micromolar affinity”. Besides, in experiment [2] (neuronal intracellular Ca^2+ range centered on 10 03BCM, simulation, Fig. 7B), the “calcium-saturated CaMC bound to NaV1.2-IQ” value is 50–75%.

Regarding Calmodulin [CaM], the “ratio of Kd, (Ca^2+)4-CaM over apo CaM (higher, weaker)” value in experiment [3] ((Ca^2+)4-CaM vs apo CaM) is given as ~ 30 fold. For the same compound, in experiment [3], the Kd is 3.2 nM. Moreover, the “affinity for apo CaM relative to (Ca^2+)4-CaM, NaV IQ motifs” value in [4] was “higher affinity for apo CaM than (Ca^2+)4-CaM”. Besides, in the experiment with NaV1.2 IQ motif, the “predicted occupancy of NaV1.2 IQ motif, (Ca^2+)4-CaM” value is 37–54% and the “predicted occupancy of NaV1.2 IQ motif, apo CaM” value is 94–97%. Further, the “effect on RyR1” value with ryanodine receptor RyR1 (listed as apo CaM) was “activated”. Besides, the “effect on RyR1” value with ryanodine receptor RyR1 (listed as calcium-saturated CaM) is “inhibited”. In addition, in the experiment on rat Nav1.2IQp, the “relative affinity of apo vs calcium-saturated CaM for rat Nav1.2IQp” value is “binds more favorably than calcium-saturated CaM”. For the same compound, the “affinity of (Ca^2+)4-CaM relative to apo CaM for CaV1.2 IQ motif” value with CaV1.2 IQ motif is “higher affinity for (Ca^2+)4-CaM than apo CaM”. Moreover, the “fractional decrease/change in YFP intensity of biosensor, apo” value in the experiment on NaV1.2IQ biosensor is listed as 36%. Besides, the “predicted occupancy of IQ motif by (Ca^2+)4-CaM at high calcium” value in [2] (10 03BCM free calcium) is ~ 68%.

As for N-domain of CaM [CaMN], the “binding to NaV1.2IQ biosensor, in words” value in experiment [3] (CaMN, apo and 1 mM calcium) is on record as “negligible binding”. Further, in experiment [4] (NaV1.2, 1.5 and 1.6 IQ motifs), the “binding of CaMN to NaV IQ motifs” value is given as “undetectable or very weak binding”. Moreover, in the experiment with NaV1.2IQ biosensor (50 pM CaMN (so in the source) vs 50 nM CaMC), the “deflection in fluorescence intensity relative to that seen at 50 nM CaMC” value was “less than 1%”. The “fractional decrease/change in YFP intensity of biosensor, apo” value in the experiment on NaV1.2IQ biosensor is given as ~ 1%.
